One test deals with T1, mDAGL-α (Mus musculus, UniProt Q6WQJ1).
T1 sequence (Q6WQJ1 1-1044): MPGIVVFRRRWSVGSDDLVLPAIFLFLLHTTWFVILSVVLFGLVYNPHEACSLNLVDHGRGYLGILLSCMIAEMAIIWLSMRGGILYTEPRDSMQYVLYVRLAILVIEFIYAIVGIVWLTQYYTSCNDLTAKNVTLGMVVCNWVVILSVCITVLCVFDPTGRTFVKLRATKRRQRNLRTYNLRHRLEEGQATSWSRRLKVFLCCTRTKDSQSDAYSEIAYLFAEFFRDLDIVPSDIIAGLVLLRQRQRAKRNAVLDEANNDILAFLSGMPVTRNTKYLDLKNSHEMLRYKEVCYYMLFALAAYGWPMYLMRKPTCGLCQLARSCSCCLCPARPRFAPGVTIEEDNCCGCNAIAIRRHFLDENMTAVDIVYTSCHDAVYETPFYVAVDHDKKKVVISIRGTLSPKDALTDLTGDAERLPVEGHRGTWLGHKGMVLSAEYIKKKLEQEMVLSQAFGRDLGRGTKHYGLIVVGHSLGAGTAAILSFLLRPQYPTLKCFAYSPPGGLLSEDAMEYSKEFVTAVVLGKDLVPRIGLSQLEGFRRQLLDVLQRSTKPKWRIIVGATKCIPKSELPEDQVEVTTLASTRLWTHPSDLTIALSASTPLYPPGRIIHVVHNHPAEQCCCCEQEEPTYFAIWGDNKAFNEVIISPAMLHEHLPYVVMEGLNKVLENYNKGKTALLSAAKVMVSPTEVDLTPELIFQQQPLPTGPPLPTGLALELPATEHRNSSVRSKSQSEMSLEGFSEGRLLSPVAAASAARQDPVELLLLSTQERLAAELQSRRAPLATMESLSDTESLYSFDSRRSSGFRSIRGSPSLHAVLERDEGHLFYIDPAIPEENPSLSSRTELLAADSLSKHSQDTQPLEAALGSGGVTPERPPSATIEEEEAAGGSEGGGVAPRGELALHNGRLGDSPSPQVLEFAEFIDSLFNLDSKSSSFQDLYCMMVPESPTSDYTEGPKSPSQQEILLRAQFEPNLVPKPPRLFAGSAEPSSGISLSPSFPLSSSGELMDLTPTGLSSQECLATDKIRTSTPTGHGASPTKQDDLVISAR
As to the kind of experiment: Standard PNP-butyrate surrogate substrate assay. In kind it is biochemical. In a few lines:
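Membrane fraction of HEK293T cells transiently transfected with mDAGL-α, 0.05 μg/μL final, in 50 mM Hepes pH 7.2. Inhibitor in DMSO preincubated 20 min, then PNP-butyrate added (0.3 mM final; 5% DMSO final). OD 420 nm read after 30 min at 20 °C. Data corrected for 10 μM THL background and normalized to DMSO control. N = 2, n = 2; plates kept if Z′ > 0.6.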

The target of a further test is T2, DAGL-α (Mus musculus, UniProt Q6WQJ1).
T2 sequence (Q6WQJ1 1-1044): T1 sequence (Q6WQJ1 1-1044)
In kind it is biochemical. The settings on record: ratio of kinact versus KT109 and DH376.

Consider `O=C(N1CCCC[C@@H]1Cc1ccccc1)n1ncc(C(O)(c2ccc(F)cc2)c2ccc(F)cc2)n1` [Compound 1, (R)-(2-Benzylpiperidin-1-yl)(4-(bis(4-fluorophenyl)(hydroxy)methyl)-2H-1,2,3-triazol-2-yl)methanone], for which, at mDAGL-α, the “potency in the standard surrogate substrate assay (in words)” value is reported as “low nanomolar”. For the same compound, the “inactivation rate (kinact) times higher than for KT109 and DH376” value on DAGL-α was 2–3 times.

As for `O=C(N1CCCC[C@@H]1Cc1ccccc1)n1cc(C(O)(c2ccc(F)cc2)c2ccc(F)cc2)nn1` [Compound 2, (R)-(2-Benzylpiperidin-1-yl)(4-(bis(4-fluorophenyl)(hydroxy)methyl)-1H-1,2,3-triazol-1-yl)methanone], the “potency in the standard surrogate substrate assay (in words)” value on mDAGL-α is listed as “low nanomolar”. For the same compound, the “inactivation rate (kinact) times higher than for KT109 and DH376” value on DAGL-α is reported as 2–3 times.

Values taken from article PMC6745892 (Journal of Medicinal Chemistry, 2019).
